Measurements taken from ChEMBL document CHEMBL3045116, “Synthesis and biological evaluation of 2-(5-substituted-1-((diethylamino)methyl)-2-oxoindolin-3-ylidene)-N-substituted-hydrazinecarbothioamides” (Med Chem Res, 2013).

Legend:
[1] = Cytotoxicity against Homo sapiens (human) HEL cells assessed as change in cellular morphology; type: cell-based
[2] = tested on: Mammalian orthoreovirus 1; experiment: Antiviral activity against Mammalian orthoreovirus 1 infected African green monkey Vero cells assessed as reduction of virus-induced cytopathic effect after 3 days by colorimetric formazan-based MTS assay; type: functional, organism-based; conditions: Mammalian orthoreovirus 1, Vero, 72 h
Summary of the method: (§1)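 Cells grown to confluency in 96-well plates ([…], Vero for lines 9–10) were infected with 100 CCID50 of virus, and serial compound dilutions were added at infection. Plates were incubated at 37 °C for 3 days, until complete CPE appeared in untreated virus controls.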

Human alphaherpesvirus 1 [3] = experiment: Antiviral activity against Human herpesvirus 1 strain KOS infected human HEL cells assessed as reduction of virus-induced cytopathic effect after 3 days by colorimetric formazan-based MTS assay; type: functional, organism-based; conditions: Human alphaherpesvirus 1, KOS, 72 h
Summary of the method: (§2)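 Confluent cell monolayers were infected with 100 CCID50 of virus, and serial dilutions of compound were added at the time of infection.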

Coxsackievirus B4 [4] = experiment: Antiviral activity against Human coxsackievirus B4 infected African green monkey Vero cells assessed as reduction of virus-induced cytopathic effect after 3 days by colorimetric formazan-based MTS assay; type: functional, organism-based; conditions: Enterovirus B, 72 h; summary of the method: as §2
Coxsackievirus B4 [5] = experiment: Antiviral activity against Human coxsackievirus B4 infected human HeLa cells assessed as reduction of virus-induced cytopathic effect after 3 days by colorimetric formazan-based MTS assay; type: functional, organism-based; conditions: Enterovirus B, 72 h; summary of the method: as §2
[6] = Inhibition of beta lactamase assessed as increase in time taken for iodine decolorization relative to control; set-up: concentration or dose not given beside the values; conditions: concentration not given here
Influenza B virus = experiment: Antiviral activity against Influenza B virus infected in MDCK cells assessed as reduction of virus-induced cytopathic effect after 3 days by colorimetric formazan-based MTS assay; type: functional, organism-based; conditions: 72 h; summary of the method: as §2
Bacillus subtilis = experiment: Antibacterial activity against Bacillus subtilis assessed as growth inhibition at 50 ug/ml by cup-plate method (reference value: 8 to 10 mm); type: functional; conditions: read-out: DIZ
Influenza A virus = experiment: Antiviral activity against Unidentified Influenza A virus (H1N1) infected MDCK cells assessed as reduction of virus-induced cytopathic effect after 3 days by colorimetric formazan-based MTS assay; type: functional, organism-based; conditions: 72 h; summary of the method: as §2
[7] = Inhibition of beta lactamase assessed as time for decolorization of iodine (reference value: 79.5 secs)
CCRF-CEM = experiment: Cytotoxicity against Homo sapiens (human) CEM cells assessed as growth inhibition after 72 hr by coulter counter analysis; type: functional, cell-based
Summary of the method: (§3)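 Cells in growth medium were allowed to proliferate with variable compound amounts at 37 °C in a humidified CO2 atmosphere. Incubation ran 48 h for L1210, 72 h for CEM and 96 h for HeLa. Cells were then counted with a Coulter counter.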

Proteus vulgaris = experiment: Antibacterial activity against Proteus vulgaris assessed as growth inhibition at 50 ug/ml by cup-plate method (reference value: 8 to 10 mm); type: functional; conditions: read-out: DIZ
[8] = Cytotoxicity against Chlorocebus aethiops (African green monkey) Vero cells assessed as change in cellular morphology; type: cell-based; conditions: chlorocebus sabaeus
Human respirovirus 3 = experiment: Antiviral activity against Human parainfluenza virus 3 infected African green monkey Vero cells assessed as reduction of virus-induced cytopathic effect after 3 days by colorimetric formazan-based MTS assay; type: functional, organism-based; conditions: Human respirovirus 3, Vero, 72 h; summary of the method: as §1
[9] = tested on: Respiratory syncytial virus; experiment: Antiviral activity against Respiratory syncytial virus infected human HeLa cells assessed as reduction of virus-induced cytopathic effect after 3 days by colorimetric formazan-based MTS assay; type: functional, organism-based; conditions: 72 h; summary of the method: as §2
Aspergillus niger = experiment: Antifungal activity against Aspergillus niger assessed as growth inhibition at 50 ug/ml by cup-plate method (reference value: 8 to 10 mm); type: functional; conditions: read-out: DIZ
Human alphaherpesvirus 2 = experiment: Antiviral activity against Human herpesvirus 2 strain G infected human HEL cells assessed as reduction of virus-induced cytopathic effect after 3 days by colorimetric formazan-based MTS assay; type: functional, organism-based; conditions: Human alphaherpesvirus 2, strain G, 72 h; summary of the method: as §2
Human alphaherpesvirus 1 [10] = experiment: Antiviral activity against acyclovir-resistant thymidine kinase negative Human herpesvirus 1 strain KOS infected human HEL cells assessed as reduction of virus-induced cytopathic effect after 3 days by colorimetric formazan-based MTS assay; type: functional, organism-based; conditions: Human alphaherpesvirus 1, KOS, 72 h; summary of the method: as §2
Felid alphaherpesvirus 1 = experiment: Antiviral activity against Felid herpesvirus 1 infected cat CRFK cells assessed as reduction of virus-induced cytopathic effect after 3 days by colorimetric formazan-based MTS assay; type: functional, organism-based; conditions: Felid alphaherpesvirus 1, CRFK, 72 h; summary of the method: as §1
Respirovirus muris = experiment: Antiviral activity against Sendai virus infected African green monkey Vero cells assessed as reduction of virus-induced cytopathic effect after 3 days by colorimetric formazan-based MTS assay; type: functional, organism-based; conditions: 72 h
Escherichia coli = experiment: Antibacterial activity against Escherichia coli assessed as growth inhibition at 50 ug/ml by cup-plate method (reference value: 8 to 10 mm); type: functional; conditions: read-out: DIZ
Klebsiella pneumoniae = experiment: Antibacterial activity against Klebsiella pneumoniae assessed as growth inhibition at 50 ug/ml by cup-plate method (reference value: 8 to 10 mm); type: functional; conditions: read-out: DIZ
Staphylococcus aureus = experiment: Antibacterial activity against Staphylococcus aureus assessed as growth inhibition at 50 ug/ml by cup-plate method (reference value: 8 to 10 mm); type: functional; conditions: read-out: DIZ
MDCK = experiment: (§4) Cytotoxicity against MDCK cells assessed as change in cellular morphology; type: cell-based, Canis lupus familiaris; conditions: dog, mdck
Summary of the method: (§5)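 Uninfected cells were exposed to compound in parallel with the antiviral cultures. The read-out is the minimum cytotoxic concentration that causes a microscopically detectable alteration of normal cell morphology.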

[11] = as §4; type: cell-based, Canis lupus familiaris; conditions: dog, MDCK cells; summary of the method: as §5
HeLa = experiment: (§6) Cytotoxicity against Homo sapiens (human) HeLa cells assessed as change in cellular morphology; type: cell-based; conditions: hela; summary of the method: as §5
[12] = as §6; type: cell-based; conditions: HeLa cells; summary of the method: as §5
Salmonella typhi = experiment: Antibacterial activity against Salmonella enterica subsp. enterica serovar Typhi assessed as growth inhibition at 50 ug/ml by cup-plate method (reference value: 8 to 10 mm); type: functional; conditions: read-out: DIZ
[13] = Cytotoxicity against Felis catus (cat) CRFK cells assessed as change in cellular morphology; type: cell-based; conditions: crfk; summary of the method: as §5
[14] = tested on: Vesicular stomatitis virus; experiment: Antiviral activity against Vesicular stomatitis virus infected human HEL cells assessed as reduction of virus-induced cytopathic effect after 3 days by colorimetric formazan-based MTS assay; type: functional, organism-based; conditions: 72 h; summary of the method: as §2
Candida albicans = experiment: Antifungal activity against Candida albicans assessed as growth inhibition at 50 ug/ml by cup-plate method (reference value: 8 to 10 mm); type: functional; conditions: read-out: DIZ
L1210 = experiment: Cytotoxicity against Mus musculus (mouse) L1210 cells assessed as growth inhibition after 48 hr by coulter counter analysis; type: functional, cell-based; conditions: L1210, 48 h; summary of the method: as §3
Punta Toro virus = experiment: Antiviral activity against Punta Toro virus infected in African green monkey Vero cells assessed as reduction of virus-induced cytopathic effect after 3 days by colorimetric formazan-based MTS assay; type: functional, organism-based; conditions: 72 h; summary of the method: as §2
[15] = tested on: Feline infectious peritonitis virus; experiment: Antiviral activity against Feline Infectious peritonitis virus infected cat CRFK cells assessed as reduction of virus-induced cytopathic effect after 3 days by colorimetric formazan-based MTS assay; type: functional, organism-based; conditions: Alphacoronavirus 1, CRFK, 72 h; summary of the method: as §2
[16] = tested on: Vesicular stomatitis virus; experiment: Antiviral activity against Vesicular stomatitis virus infected human HeLa cells assessed as reduction of virus-induced cytopathic effect after 3 days by colorimetric formazan-based MTS assay; type: functional, organism-based; conditions: 72 h; summary of the method: as §2
Influenza A virus H3N2 = experiment: Antiviral activity against Influenza A virus H3N2 infected MDCK cells assessed as reduction of virus-induced cytopathic effect after 3 days by colorimetric formazan-based MTS assay; type: functional, organism-based; conditions: 72 h; summary of the method: as §2
Vaccinia virus = experiment: Antiviral activity against Vaccinia virus infected human HEL cells assessed as reduction of virus-induced cytopathic effect after 3 days by colorimetric formazan-based MTS assay; type: functional, organism-based; conditions: Orthopoxvirus vaccinia, 72 h; summary of the method: as §2

Row | SMILES | MCC [1] [µM] | EC50 [2] [µM] | EC50 (Human alphaherpesvirus 1 [3]) [µM] | EC50 (Coxsackievirus B4 [4]) [µM] | EC50 (Coxsackievirus B4 [5]) [µM] | inhibition [6] [%] | EC50 (Influenza B virus) [µM] | zone of inhibition at 50 µg/mL (Bacillus subtilis) [mm] | EC50 (Influenza A virus) [µM] | TIME [7] [h] | IC50 (CCRF-CEM) [µM] | zone of inhibition at 50 µg/mL (Proteus vulgaris) [mm] | MCC [8] [µM] | EC50 (Human respirovirus 3) [µM] | EC50 [9] [µM] | zone of inhibition at 50 µg/mL (Aspergillus niger) [mm] | EC50 (Human alphaherpesvirus 2) [µM] | EC50 (Human alphaherpesvirus 1 [10]) [µM] | EC50 (Felid alphaherpesvirus 1) [µM] | EC50 (Respirovirus muris) [µM] | also measured
1 | CCN(CC)CN1C(=O)/C(=N/NC(N)=S)c2cc(Cl)ccc21 | > 100 | > 100 | > 100 | > 100 | > 100 | 34.6 | > 20 | 11 | > 20 | 0.0338 | 71 | 11 | > 100 | > 100 | > 100 | 11 | > 100 | > 100 | > 100 | > 100 | zone of inhibition at 50 µg/mL (Escherichia coli): 11 mm; zone of inhibition at 50 µg/mL (Klebsiella pneumoniae): 11 mm; zone of inhibition at 50 µg/mL (Staphylococcus aureus): 21 mm; CC50 (MDCK): 78.3 µM; MCC [11]: 100 µM; CC50 (HeLa): > 100 µM; MCC [12]: > 100 µM; zone of inhibition at 50 µg/mL (Salmonella typhi): 11 mm; CC50 [13]: > 100 µM; EC50 [14]: > 100 µM; zone of inhibition at 50 µg/mL (Candida albicans): 11 mm; IC50 (L1210): 148 µM; EC50 (Punta Toro virus): > 100 µM; EC50 [15]: > 100 µM; EC50 [16]: > 100 µM; EC50 (Influenza A virus H3N2): > 20 µM; EC50 (Vaccinia virus): 20 µM
2 | CCN(CC)CN1C(=O)/C(=N/NC(=S)Nc2ccc(OC)cc2)c2ccccc21 | 100 | > 0.8 | > 20 | > 0.8 | > 4 | 35.7 | > 0.8 | 11 | > 0.8 | 0.0343 | 1.9 | 21 | 4 | > 0.8 | > 4 | 11 | > 20 | > 20 | > 0.8 | > 0.8 | zone of inhibition at 50 µg/mL (Escherichia coli): 11 mm; zone of inhibition at 50 µg/mL (Klebsiella pneumoniae): 11 mm; zone of inhibition at 50 µg/mL (Staphylococcus aureus): 11 mm; CC50 (MDCK): 9.2 µM; MCC [11]: 4 µM; CC50 (HeLa): > 100 µM; MCC [12]: ≥ 4 µM; zone of inhibition at 50 µg/mL (Salmonella typhi): 21 mm; CC50 [13]: 3.5 µM; EC50 [14]: > 20 µM; zone of inhibition at 50 µg/mL (Candida albicans): 11 mm; IC50 (L1210): 2.4 µM; EC50 (Punta Toro virus): > 0.8 µM; EC50 [15]: > 0.8 µM; EC50 [16]: > 4 µM; EC50 (Influenza A virus H3N2): > 0.8 µM; EC50 (Vaccinia virus): > 20 µM
3 | CCN(CC)CN1C(=O)/C(=N/NC(=S)Nc2ccc(Cl)cc2)c2cc(Cl)ccc21 | 100 | > 20 | > 20 | > 20 | > 20 | 44.2 | > 0.8 | 21 | > 0.8 | 0.0395 | > 125 | 21 | 100 | > 20 | > 20 | 21 | > 20 | > 20 | > 4 | > 20 | zone of inhibition at 50 µg/mL (Escherichia coli): 21 mm; zone of inhibition at 50 µg/mL (Klebsiella pneumoniae): 11 mm; zone of inhibition at 50 µg/mL (Staphylococcus aureus): 21 mm; CC50 (MDCK): 2.4 µM; MCC [11]: ≥ 0.8 µM; CC50 (HeLa): 9.4 µM; MCC [12]: 100 µM; zone of inhibition at 50 µg/mL (Salmonella typhi): 21 mm; CC50 [13]: 9.1 µM; EC50 [14]: > 20 µM; zone of inhibition at 50 µg/mL (Candida albicans): 21 mm; IC50 (L1210): > 125 µM; EC50 (Punta Toro virus): > 20 µM; EC50 [15]: > 4 µM; EC50 [16]: > 20 µM; EC50 (Influenza A virus H3N2): > 0.8 µM; EC50 (Vaccinia virus): > 20 µM
